The text below walks through data of ChEMBL document CHEMBL1125597, “Potent inhibitory effect of a series of modified cyclodextrin sulfates (mCDS) on the replication of HIV-1 in vitro” (J Med Chem, 1991).

Experiment [1] concerns MT4. As to the kind of experiment: Compound was evaluated for the minimum concentration for appearance of MT-4 cell toxicity. The experiment is classed as functional, Homo sapiens. The method, boiled down:
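MT-4 cells incubated 5 days with test compound (12 doses, 0.49–1000 µg/mL); lowest concentration at which toxicity appears, viable cells by trypan blue staining in mock-infected cultures. Median of 2 or 3 experiments.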

Experiment [2] relates to MT4. As to the kind of experiment: The minimum concentration for complete inhibition (IC100) of HIV-1 strain LAV-1 from human induced CPE in MT-4 cells. The experiment is classed as functional. The method, boiled down: (§1)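 MT-4 cells infected 1 h with HIV-1 (LAV-1 or patient isolate KK-1 AIDS) at 0.001 TCID50 per cell, unbound virus washed off. Cultured 5 days with compound (12 doses, 0.49–1000 µg/mL); viable cells in infected and mock cultures by trypan blue. Minimum concentration fully preventing CPE; median of 2 or 3 experiments.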

For experiment [3], the system named is MOLT-4. As to the kind of experiment: Suppressive effect on giant-cell formation against HIV-1LAV-1 in MOLT-4 cells. The class given is functional, Homo sapiens. The method, boiled down: (§2)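 Uninfected MOLT-4 mixed 1:1 with persistently infected MOLT-4 (HIV-1 LAV-1 or HIV-2 GH-1 carriers), 5×10^5 cells/mL total, cultured 24 h with compound. Viable cells counted by trypan blue exclusion; fusion index = 1 − cells in test well/cells in uninfected MOLT-4 control. Median of 2 or 3 experiments.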

Experiment [4] deals with MOLT-4. Kind of experiment: Suppressive effect on giant-cell formation against HIV-2GH-1 in MOLT-4 cells. The experiment is classed as functional, Homo sapiens. The gist of the method: as §2
The test system of experiment [5] is MT4. Kind of experiment: Compound was evaluated for the anticoagulant activity. The experiment is classed as functional, Homo sapiens. The method, boiled down: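 Zucker activated partial thromboplastin time (APTT) method; value is the concentration (µg/mL) giving 2-fold APTT. Median of 2 or 3 experiments.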
The subject of experiment [6] is MT4. Kind of experiment: The minimum concentration for complete inhibition (IC100) of HIV-1 strain KK-1AIDS from human induced CPE in MT-4 cells. The experiment is classed as functional. The gist of the method: as §1

In the case of `COc1ccc(NCC2O[C@@H]3O[C@@H]4C(CNc5ccc(OC)cc5)O[C@@H](O[C@@H]5C(CNc6ccc(OC)cc6)O[C@H](O[C@@H]6C(CNc7ccc(OC)cc7)O[C@H](O[C@@H]7C(CNc8ccc(OC)cc8)O[C@H](O[C@@H]8C(CNc9ccc(OC)cc9)O[C@H](O[C@@H]9C(CNc%10ccc(OC)cc%10)O[C@H](O[C@H]2C(O)C3OS(=O)(=O)[O-])C(OS(=O)(=O)[O-])C9OS(=O)(=O)[O-])C(OS(=O)(=O)[O-])C8OS(=O)(=O)[O-])C(OS(=O)(=O)[O-])C7O)C(OS(=O)(=O)[O-])C6OS(=O)(=O)[O-])C(OS(=O)(=O)[O-])C5OS(=O)(=O)[O-])C(OS(=O)(=O)[O-])C4OS(=O)(=O)[O-])cc1.[Na+].[Na+].[Na+].[Na+].[Na+].[Na+].[Na+].[Na+].[Na+].[Na+].[Na+].[Na+]` (stereo partly specified), in experiment [1], the Cytotoxicity is more than 1000 µg/mL. Besides, the IC100 in experiment [2] turned out to be 0.98 µg/mL; in experiment [6], 31.2 µg/mL. Also, the Supressive effect in experiment [3] amounted to 5.5 µg/mL; in experiment [4], 40.2 µg/mL. In experiment [5], this molecule yielded an APTT of 4.3 µg/mL.

On to `O=[PH](O)OCC1O[C@H]2O[C@@H]3C(CO[PH](=O)O)O[C@H](O[C@@H]4C(CO[PH](=O)O)O[C@H](O[C@@H]5C(CO[PH](=O)O)O[C@H](O[C@@H]6C(CO[PH](=O)O)O[C@H](O[C@@H]7C(CO[PH](=O)O)O[C@H](O[C@@H]8C(CO[PH](=O)O)O[C@H](O[C@H]1C(O)C2O)C(O)C8Cl)C(O)C7Cl)C(O)C6O[PH](=O)O)C(O)C5Cl)C(O)C4Cl)C(O)C3Cl` (stereo partly specified) [CYCLODEXTRIN PHOSPHATE], for which the Cytotoxicity in experiment [1] was more than 1000 µg/mL. Further, the IC100 in experiment [2] is 31.2 µg/mL; in experiment [6], 40 µg/mL. The same molecule came in with an APTT in experiment [5] of 47.2 µg/mL.

Take `O=S(=O)([O-])OCC1O[C@@H]2O[C@@H]3C(COS(=O)(=O)[O-])O[C@H](O[C@@H]4C(COS(=O)(=O)[O-])O[C@@H](O[C@@H]5C(COS(=O)(=O)[O-])O[C@H](O[C@@H]6C(COS(=O)(=O)[O-])O[C@H](O[C@@H]7C(COS(=O)(=O)[O-])O[C@H](O[C@@H]8C(COS(=O)(=O)[O-])O[C@H](O[C@H]1C(O)C2OS(=O)(=O)[O-])C(OS(=O)(=O)[O-])C8O)C(OS(=O)(=O)[O-])C7O)C(OS(=O)(=O)[O-])C6O)C(OS(=O)(=O)[O-])C5O)C(OS(=O)(=O)[O-])C4O)C(OS(=O)(=O)[O-])C3O.[K+].[K+].[K+].[K+].[K+].[K+].[K+].[K+].[K+].[K+].[K+].[K+].[K+].[K+]` (stereo partly specified) [CYCLODEXTRIN SULFATE (CDS)]: in experiment [1], the Cytotoxicity is more than 1000 µg/mL. Moreover, the results for the IC100 in experiment [2] and in experiment [6] were 31.2 µg/mL and 125 µg/mL, respectively. The Supressive effect in experiment [3] was 60 µg/mL; in experiment [4], 519 µg/mL. Moreover, in experiment [5], the APTT came out at 2.83 µg/mL.
